Data from the RNAGym collection of RNA variant scans (doi:10.1126/science.aae0568).
This sample holds only a part of the variants without activity.

B1: tRNA (parent)
chain: GUUCCGUUGGCGUAAUGGUAACGCGUCUCCCUCCUAAGGAGAAGACUGCGGGUUCGAGUCCCGUACGGAACG

Variants of: B1
Assay: yeast fitness relative to wild type (ratio to wild type); higher = fitter; tRNA-Arg(CCU), competitive growth, 37 C, YPD
In short: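 Amplicons of the tRNA-Arg(CCU) gene were sequenced, 100-nucleotide paired-end, from the start population and from each end population of a pooled yeast competition. The competition, in six parallel replicates, lasted 24 hours in YPD at 37°C. Fitness relative to wild type was calculated from changes in genotype frequencies. Genotypes had to have ≥ 100 starting reads, and estimates < 0.5 were set to 0.5.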

| Variant | yeast fitness |
| --- | --- |
| U32C G38A | 0.962 |
| U32C G38C A69U | 0.531 |
| U32C G38C G68C A69C | 0.589 |
| U32C G39C | 0.765 |
| U32C G48A A57C | ≤ 0.5 |
| U32C G48A U53G | ≤ 0.5 |
| U32C G48C G56A | ≤ 0.5 |
| U32C G51A | 0.851 |
| U32C G52A | 0.76 |
| U32C G56A | 1.07 |
| U32C G58C | 0.884 |
| U32C G68A | 0.921 |
| U32C G68U | 0.877 |
| U32C U35C A37U G52A C66A | 0.719 |
| U32C U35C C49U | 0.659 |
| U32G A36U | 0.697 |
| U32G A36U U59C | ≤ 0.5 |
| U32G A37U U64C | ≤ 0.5 |
| U32G A57C C62G C66G | 0.567 |
| U32G C33A U47A | ≤ 0.5 |
| U32G C33G A70U | 0.543 |
| U32G C34A G38A A70G | ≤ 0.5 |
| U32G C46G | 0.757 |
| U32G C49U G56A | 0.744 |

| Variant | yeast fitness |
| --- | --- |
| U32G G38A C61G A70G | ≤ 0.5 |
| U32G G39C A57U U59A A69C | ≤ 0.5 |
| U32G G41C C46U | 0.647 |
| U32G G48A A70U | 0.553 |
| U32G G48C G58C | ≤ 0.5 |
| U32G G58A | 0.609 |
| U32G G63C | 0.571 |
| U32G U35A A36G A57U | ≤ 0.5 |
| U32G U35A A36G C66U | ≤ 0.5 |
| U32G U47A U64A A65C G67A | 0.6 |
| U32G U54A G67C | ≤ 0.5 |
| C33A | 0.795 |
| C33A A36C G51A | 0.721 |
| C33A A36U | 0.615 |
| C33A A37C C61U C62A | 0.635 |
| C33A A37U C55U A57C G58C | ≤ 0.5 |
| C33A A37U C62A | 0.503 |
| C33A A40U | 0.741 |
| C33A A43U C49A | 0.591 |
| C33A A57U C66U A69U | ≤ 0.5 |
| C33A A65G A69C | ≤ 0.5 |
| C33A C34A G56A | ≤ 0.5 |
| C33A C60G | 0.613 |
| C33A C62U G67A | ≤ 0.5 |

| Variant | yeast fitness |
| --- | --- |
| C33A G38C A43G | ≤ 0.5 |
| C33A G38C G50A U64C | ≤ 0.5 |
| C33A G39A A40U C55U C62U | ≤ 0.5 |
| C33A G39C G41C G44C | 0.549 |
| C33A G68C | 0.744 |
| C33A U35C C46U C49U G52C C61U C66U | ≤ 0.5 |
| C33A U47A | 0.777 |
| C33A U54A | ≤ 0.5 |
| C33G | 0.743 |
| C33G A36C C49A C60G A70U | ≤ 0.5 |
| C33G A37G C49U C60U | 0.551 |
| C33G A40G A42C C66U | ≤ 0.5 |
| C33G A40G G51C C61U | ≤ 0.5 |
| C33G A42G G52A | ≤ 0.5 |
| C33G A43C G68A | ≤ 0.5 |
| C33G A45C C61G | 0.567 |
| C33G A45C G50C | ≤ 0.5 |
| C33G A45C U54C | ≤ 0.5 |
| C33G A45U C55U | ≤ 0.5 |
| C33G A57G C61G A65G C66U | ≤ 0.5 |
| C33G A57U A70U | ≤ 0.5 |
| C33G A65U | 0.728 |
| C33G A70U | 0.714 |
| C33G C34G C46U | 0.547 |

| Variant | yeast fitness |
| --- | --- |
| C33G C34G C62U | ≤ 0.5 |
| C33G C34U U53C | 0.577 |
| C33G C49G C55U | ≤ 0.5 |
| C33G C55G G67A | ≤ 0.5 |
| C33G C61A | 0.607 |
| C33G C61U | 0.711 |
| C33G C66G A70G | 0.54 |
| C33G G41A A42G C46G | ≤ 0.5 |
| C33G G44A G56A | ≤ 0.5 |
| C33G G51A C55A C66U | 0.56 |
| C33G G56C G67C | ≤ 0.5 |
| C33G G63A | 0.6 |
| C33G U35G A37C A43C G44A U64C | ≤ 0.5 |
| C33G U47A G67C A69U | ≤ 0.5 |
| C33G U53C | ≤ 0.5 |
| C33G U54C C62A G68C | ≤ 0.5 |
| C33U | 0.694 |
| C33U A36C | 0.517 |
| C33U A36C A40U | 0.609 |
| C33U A36C U64C | 0.648 |
| C33U A36U A43C A69C | 0.674 |
| C33U A40U G56C | ≤ 0.5 |
| C33U A42C A70C | 0.671 |
| C33U A43G C66U | 0.544 |

| Variant | yeast fitness |
| --- | --- |
| C33U A43G G48C | ≤ 0.5 |
| C33U A43U C49G G50C C61U | ≤ 0.5 |
| C33U A43U C49G G50C C61U C66U | ≤ 0.5 |
| C33U A43U C49G G50C C61U U64C C66U | ≤ 0.5 |
| C33U A45G C49A U53A | ≤ 0.5 |
| C33U A57G | 0.628 |
| C33U A65C | 0.664 |
| C33U A69C | 0.726 |
| C33U C34A G50A C62U A70C | ≤ 0.5 |
| C33U C34G | 0.648 |
| C33U C34G A40G | 0.625 |
| C33U C34U G39C | 0.605 |
| C33U C49A G63C | ≤ 0.5 |
| C33U C49G | 0.817 |
| C33U C55A C66U | 0.562 |
| C33U C61A | 0.52 |
| C33U C61G G68C | ≤ 0.5 |
| C33U C62G A69C | 0.595 |
| C33U C66U | 0.651 |
| C33U G38C | 0.609 |
| C33U G38U | 0.632 |
| C33U G39A A70U | ≤ 0.5 |
| C33U G39C G51A C60G | ≤ 0.5 |
| C33U G39C U59C C61A C62U | ≤ 0.5 |

| Variant | yeast fitness |
| --- | --- |
| C33U G44A C61U | 0.675 |
| C33U G48A A69C | 0.705 |
| C33U G48A C60U U64G A65U | 0.606 |
| C33U G52A A57U | ≤ 0.5 |
| C33U U47G C49U | 0.581 |
| C33U U54C C61G | ≤ 0.5 |
| C34A A37G C66U | ≤ 0.5 |
| C34A A37U G44A G51A C55A | 0.603 |
| C34A A40C | 0.747 |
| C34A A40C U54C | ≤ 0.5 |
| C34A A42G | 0.676 |
| C34A A45C | 0.675 |
| C34A A65G | 0.69 |
| C34A C49U U59C | ≤ 0.5 |
| C34A C55G U64C A65C | ≤ 0.5 |
| C34A C62U | 0.785 |
| C34A G38A | 0.699 |
| C34A G39C A40C G56C C61G C62G | ≤ 0.5 |
| C34A G41A C55G C66U | ≤ 0.5 |
| C34A G44A G52A C55U | 0.53 |
| C34A G50A | 0.742 |
| C34A G50C | 0.667 |
| C34A G67C | 0.782 |
| C34A G67U | 0.717 |

| Variant | yeast fitness |
| --- | --- |
| C34A U47A C61A | ≤ 0.5 |
| C34A U47C | 0.646 |
| C34A U47C G51A | 0.53 |
| C34A U54A | ≤ 0.5 |
| C34G A36U C62A | ≤ 0.5 |
| C34G A37C | 0.554 |
| C34G A37C C60G A65U | ≤ 0.5 |
| C34G A37C C62U C66A | ≤ 0.5 |
| C34G A37G C62A | ≤ 0.5 |
| C34G A37G G38A G50A | ≤ 0.5 |
| C34G A40C C46G | 0.562 |
| C34G A40C G44A A69U | ≤ 0.5 |
| C34G A40G G48C G63A C66U | 0.605 |
| C34G A40G U64C | 0.578 |
| C34G A42C C62G | 0.631 |
| C34G A42U | 0.621 |
| C34G A43U A70C | ≤ 0.5 |
| C34G A43U C61G | 0.614 |
| C34G A43U G48C | ≤ 0.5 |
| C34G A45G U59G | ≤ 0.5 |
| C34G A45U G50C A57C | ≤ 0.5 |
| C34G A57C | ≤ 0.5 |
| C34G C49A | 0.591 |
